ChEMBL document CHEMBL5252535, “Design of nucleotide-mimetic and non-nucleotide inhibitors of the translation initiation factor eIF4E: Synthesis, structural and functional characterisation” (Eur J Med Chem, 2016)
Active and inactive are the calls of the source. The rule behind the calls is not given here.

How the values were obtained:
Reticulocyte [1] = test: Inhibition of cap dependent translation of renilla luciferase mRNA in pRHCVF RNA primed rabbit reticulocyte lysate at 100 uM incubated for 90 mins by […]; format: functional, subcellular; settings: Oryctolagus cuniculus
Procedure, shortened: (§1)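 Rabbit reticulocyte lysate primed with 20 ng capped pRHCVF RNA (20 μL), 30 °C for 90 min, then on ice. Renilla (cap-dependent) and firefly (HCV IRES) luciferase read; final DMSO ≤1%; inhibition relative to 1% DMSO control set at 100%; m7GTP positive control. Three independent experiments, Student's t-test, S.D.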

Reticulocyte [2] = test: Inhibition of HCV-IRES mediated cap-independent translation of firefly luciferase mRNA in rabbit reticulocyte lysate at 100 uM incubated for 90 mins by […]; format: functional, subcellular; settings: Oryctolagus cuniculus; procedure, shortened: as §1
MCF7 = test: Inhibition of protein synthesis in methionine-starved human MCF7 cells incubated for 24 hrs by scintillation counting based 35S-Met incorporation assay; format: functional, cell-based
HeLa [3] = test: Inhibition of protein synthesis in methionine-starved human HeLa cells incubated for 24 hrs by scintillation counting based 35S-Met incorporation assay; format: functional, cell-based
Procedure, shortened: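 HeLa cells seeded at 6 × 10^4 per well, grown 24 h to 70% confluency, treated 24 h; Met-starved 30 min in Met-free DMEM with fresh compound, then pulsed 30 min with 35S-Met. Cells washed, lysed, protein TCA-precipitated and scintillation counted; puromycin positive control; three independent occasions; IC50 derived.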

[4] = biological target: T1, Eukaryotic translation initiation factor 4E (Homo sapiens, UniProt P06730); test: Inhibition of m7GDP fluorescent probe binding to recombinant eIF4E (unknown origin) assessed as dissociation constant by fluorescence polarization assay
T1 sequence (P06730 whole entry): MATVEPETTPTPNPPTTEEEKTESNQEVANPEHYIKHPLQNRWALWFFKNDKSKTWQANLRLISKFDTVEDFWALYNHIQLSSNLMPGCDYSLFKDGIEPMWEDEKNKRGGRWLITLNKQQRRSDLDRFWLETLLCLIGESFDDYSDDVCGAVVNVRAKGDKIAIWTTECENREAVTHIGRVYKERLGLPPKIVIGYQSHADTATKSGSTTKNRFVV

[5] = biological target: T1, Eukaryotic translation initiation factor 4E; test: Inhibition of P32-[alpha-GTP] cap radiolabelled RNA binding to recombinant eIF4E (unknown origin) assessed as decrease in cross linked RNA-eIF4E complex formation preincubated with UV radiation for 30 mins followed by RNase addition and measured after 30 mins by SDS-PAGE based autoradiographic analysis
Reticulocyte [6] = test: Inhibition of HCV-IRES mediated cap-independent translation of firefly luciferase mRNA in rabbit reticulocyte lysate at 25 to 100 uM incubated for 90 mins by […]; format: functional, subcellular; settings: Oryctolagus cuniculus, dose 25-100 µM; procedure, shortened: as §1
Reticulocyte [7] = test: Inhibition of cap dependent translation of renilla luciferase mRNA in pRHCVF RNA primed rabbit reticulocyte lysate at 25 to 100 uM incubated for 90 mins by […]; format: functional, subcellular; settings: Oryctolagus cuniculus, dose 25-100 µM; procedure, shortened: as §1
HeLa [8] = test: Downregulation of cMyc protein level in human HeLa cells at 50 to 100 uM incubated for 2 hrs by Western blot analysis; format: functional, cell-based; settings: dose 50-100 µM
Procedure, shortened: (§2)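 HeLa cells treated 2 h; lysates probed by western blotting for c-myc and cyclin D1, actin as loading control.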

HeLa [9] = test: Downregulation of cyclin D1 protein level in human HeLa cells at 50 to 100 uM incubated for 2 hrs by Western blot analysis; format: functional, cell-based; settings: dose 50-100 µM; procedure, shortened: as §2
HeLa [10] = test: Inhibition of cap dependent translation in human HeLa cells assessed as decrease in amount of RNA incorporated in polysomes at 25 uM incubated for 2 hrs by UV absorbance recording based assay; format: functional, cell-based
Procedure, shortened: (§3)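 HeLa cells seeded in 15-cm dishes, grown 24 h to 70% confluency, treated 2 h; cycloheximide (0.1 mg/mL) added, cells harvested on ice and lysed (300 mM NaCl, 15 mM MgCl2, 15 mM Tris pH 7.5, heparin, cycloheximide, 0.1% Triton X-100). Lysates run on 10–60% sucrose gradients, 38,000 rpm 2 h; 1 mL fractions with continuous UV absorbance; polysome vs subpolysome areas compared; puromycin positive control.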

HeLa [11] = test: Inhibition of cap dependent translation in human HeLa cells assessed as increase in sub-polysomal material at 50 to 100 uM incubated for 2 hrs by UV absorbance recording based assay; format: functional, cell-based; settings: dose 50-100 µM; procedure, shortened: as §3

In the case of `C[n+]1cn([C@@H]2O[C@H](CNS(=O)(=O)c3ccc(C(=O)O)cc3)[C@@H](O)[C@H]2O)c2nc(N)[nH]c(=O)c21`, the inhibition (Reticulocyte [1]) is reported as “Active”, the inhibition (Reticulocyte [2]) is reported as “inactive” and the inhibition (MCF7) is reported as “inactive”. The inhibition (HeLa [3]) was “inactive”.
For `C[n+]1cn([C@@H]2O[C@H](COP(=O)(O)O)[C@@H](O)[C@H]2O)c2nc(N)[nH]c(=O)c21`, the inhibition (MCF7) was “inactive” and the inhibition (HeLa [3]) was “inactive”.
With `Nc1nc2c(c(=O)[nH]1)[n+](Cc1ccccc1)cn2[C@@H]1O[C@H](CNS(=O)(=O)C(F)(F)F)[C@@H](O)[C@H]1O` the inhibition (Reticulocyte [1]) was “Active”, the inhibition (Reticulocyte [2]) was “inactive” and the Kd [4] was 56.5 µM. For the same compound, the inhibition (MCF7) was “inactive”, the IC50 [5] was 12.6 µM and the inhibition (HeLa [3]) was “inactive”.
With `CC(C)CNC(=S)N(Cc1ccccc1)Cc1cc2cc3c(cc2[nH]c1=O)OCO3` the inhibition (Reticulocyte [6]) was “inactive”, the inhibition (Reticulocyte [7]) was “Active” and the Activity (HeLa [8]) was “Active”. The Activity (HeLa [9]) was “Active”, the inhibition (HeLa [10]) was “Active” and the Kd [4] was 57.8 µM. For the same compound, the inhibition (HeLa [11]) was “Active”.
For `C[n+]1cn([C@@H]2O[C@H](COP(=O)(O)OP(=O)(O)OP(=O)(O)O)[C@@H](O)[C@H]2O)c2nc(N)[nH]c(=O)c21`, the inhibition (MCF7) was “inactive” and the inhibition (HeLa [3]) was “inactive”.
